In PMC5084759 (British Journal of Haematology, 2016):

Tests used:
[1] = Safety and tolerability: adverse events; type: in vivo, human; conditions: for On-study deaths: first dose to 30 d after last dose
Procedure, shortened: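 The safety population was all patients given ≥1 dose: a single 3 mg dose in Part A, then optional Part B dosing at 4, 3 or 2·3 mg on days 1, 8 and 15 of 28-d cycles, with or without dexamethasone. AEs, including SAEs, were recorded throughout treatment up to 30 d after the last dose and graded by NCI CTCAE v4.03.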

[2] = Haemodialysis clearance, pre- and post-dialyser plasma samples in ESRD patients; type: in vivo, human
[3] = test system: relapsed and/or refractory multiple myeloma; experiment: Myeloma disease response; type: in vivo, human
Procedure, shortened: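 Part B dosing was oral ixazomib 4, 3 or 2·3 mg on days 1, 8 and 15 of 28-d cycles. Some patients also received dexamethasone 40 mg (20 mg if >75 years) on days 1, 8, 15 and 22 at investigator discretion. Investigators assessed response by IMWG uniform criteria across all cycles, with one bone marrow assessment to document CR. DOR ran from first CR/VGPR/PR to first progression.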

[4] = ref Gupta et al, 2013; cited from earlier work
[5] = CrCl 30-89 ml/min; ref Gupta et al, 2015b; cited from earlier work
[6] = Stability of ixazomib in dialysate fluid; type: physicochemical; conditions: dialysate fluid used in haemodialysis
CYP1A2 = conditions: supra-therapeutic concentrations; ref unpublished observations; cited from earlier work

CC(C)C[C@H](NC(=O)CNC(=O)c1cc(Cl)ccc1Cl)B(O)O [ixazomib]
TEAE: Vomiting ([1]; normal renal function (N = 20)): 6 (30) n (%) | On-study deaths ([1]; normal renal function (N = 20)): 0 n (%) | AEs leading to ixazomib discontinuations ([1]; normal renal function group): 10% | AEs leading to ixazomib dose reductions ([1]; normal renal function group): 20% | Incidence of AE anaemia ([1]; normal renal function group): 5% | Incidence of grade ≥3 AEs ([1]; normal renal function group): 45% | Incidence of serious AEs ([1]; normal renal function group): 15% | Investigator-attributed drug-related anaemia ([1]; normal renal function group): 5% | Any TEAE ([1]; severe RI (N = 14)): 14 (100) n (%) | Any TEAE, Grade ≥3 ([1]; severe RI (N = 14)): 11 (79) n (%) | Drug-related SAE ([1]; severe RI (N = 14)): 2 (14) n (%) | SAE ([1]; severe RI (N = 14)): 6 (43) n (%) | Study drug-related TEAE ([1]; severe RI (N = 14)): 12 (86) n (%) | Study drug-related TEAE, Grade ≥3 ([1]; severe RI (N = 14)): 7 (50) n (%) | TEAE resulting in ixazomib discontinuation ([1]; severe RI (N = 14)): 4 (29) n (%) | TEAE resulting in ixazomib dose reduction ([1]; severe RI (N = 14)): 4 (29) n (%) | TEAE: Anaemia ([1]; severe RI (N = 14)): 6 (43) n (%) | TEAE: Arthralgia ([1]; severe RI (N = 14)): 2 (14) n (%) | TEAE: Constipation ([1]; severe RI (N = 14)): 3 (21) n (%) | TEAE: Diarrhoea ([1]; severe RI (N = 14)): 6 (43) n (%) | TEAE: Dizziness ([1]; severe RI (N = 14)): 4 (29) n (%) | TEAE: Dyspnoea ([1]; severe RI (N = 14)): 3 (21) n (%) | TEAE: Fatigue ([1]; severe RI (N = 14)): 6 (43) n (%) | TEAE: Hypotension ([1]; severe RI (N = 14)): 3 (21) n (%) | TEAE: Nausea ([1]; severe RI (N = 14)): 5 (36) n (%) | TEAE: Peripheral oedema ([1]; severe RI (N = 14)): 4 (29) n (%) | TEAE: URT infection ([1]; severe RI (N = 14)): 1 (7) n (%) | TEAE: Vomiting ([1]; severe RI (N = 14)): 5 (36) n (%) | On-study deaths ([1]; severe RI (N = 14)): 2 (14) n (%) | AEs leading to ixazomib discontinuations ([1]; severe RI group): 29% | AEs leading to ixazomib dose reductions ([1]; severe RI group): 29% | Incidence of AE anaemia ([1]; severe RI group): 43% | Incidence of grade ≥3 AEs ([1]; severe RI group): 79% | Incidence of serious AEs ([1]; severe RI group): 43% | Investigator-attributed drug-related anaemia ([1]; severe RI group): 29% | On-study deaths, number ([1]; severe RI group): 2 | Any TEAE ([1]; total (N = 41)): 39 (95) n (%) | Any TEAE, Grade ≥3 ([1]; total (N = 41)): 24 (59) n (%) | Drug-related SAE ([1]; total (N = 41)): 5 (12) n (%) | SAE ([1]; total (N = 41)): 12 (29) n (%) | Study drug-related TEAE ([1]; total (N = 41)): 32 (78) n (%) | Study drug-related TEAE, Grade ≥3 ([1]; total (N = 41)): 15 (37) n (%) | TEAE resulting in ixazomib discontinuation ([1]; total (N = 41)): 6 (15) n (%) | TEAE resulting in ixazomib dose reduction ([1]; total (N = 41)): 8 (20) n (%) | TEAE: Anaemia ([1]; total (N = 41)): 9 (22) n (%) | TEAE: Arthralgia ([1]; total (N = 41)): 6 (15) n (%) | TEAE: Constipation ([1]; total (N = 41)): 9 (22) n (%) | TEAE: Diarrhoea ([1]; total (N = 41)): 16 (39) n (%) | TEAE: Dizziness ([1]; total (N = 41)): 6 (15) n (%) | TEAE: Dyspnoea ([1]; total (N = 41)): 6 (15) n (%) | TEAE: Fatigue ([1]; total (N = 41)): 12 (29) n (%) | TEAE: Hypotension ([1]; total (N = 41)): 5 (12) n (%) | TEAE: Nausea ([1]; total (N = 41)): 14 (34) n (%) | TEAE: Peripheral oedema ([1]; total (N = 41)): 6 (15) n (%) | TEAE: URT infection ([1]; total (N = 41)): 7 (17) n (%) | TEAE: Vomiting ([1]; total (N = 41)): 13 (32) n (%) | On-study deaths ([1]; total (N = 41)): 3 (7) n (%) | Haemodialysis clearance as share of overall systemic clearance ([2]; ESRD patients requiring haemodialysis): less than 10% | Ixazomib concentrations in pre- versus post-dialyser samples ([2]; ESRD patients, 4-h haemodialysis session about 24-28 h after dose): similar | clearance ([2]; human, plasma, oral, 3 mg): < 2 mL/min | Patients with a response ([3]; normal renal function or ESRD groups (3 and 4 response-evaluable)): no patients | Patients with a PR ([3]; severe RI, 11 response-evaluable): five | PK interaction between ixazomib and dexamethasone [4]: no PK interaction | Ixazomib clearance in patients with mild or moderate RI [5]: not altered | Stability in dialysate [6]: instability | Contribution to in vitro metabolism of ixazomib (CYP1A2): primary contributors
